The text below walks through data of ChEMBL document CHEMBL2390832, “Synthesis and activity evaluation of tilorone analogs as potential anticancer agents” (Eur J Med Chem, 2013).

Counter-ions that a name gives are not always drawn. Active and inactive are the calls of the source. The rule behind the calls is not given here.

In experiment [1] the test system is A549. Put plainly: Anticancer activity against human A549 cells at =/> 100 uM after 48 hrs by MTT assay. Type of experiment: functional, cell-based.
Experiment [2] deals with HeLa. The experiment is described as follows: Anticancer activity against human HeLa cells at =/> 100 uM after 48 hrs by MTT assay. Type of experiment: functional, cell-based.
A further experiment deals with Hep 3B2. Put plainly: Anticancer activity against human Hep3B cells at =/> 100 uM after 48 hrs by MTT assay. It counts as functional, cell-based.
In another experiment the test system is HEK-293T. The experiment is described as follows: Cytotoxicity against human HEK293T cells after 48 hrs by MTT assay. Type of experiment: cell-based. In short, it runs like this: (§1)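 Cells seeded at 1 × 10⁴/well in DMEM with 10% FBS and left overnight at 37 °C, 5% CO₂. Five concentrations (1 µM–100 µM) diluted in DMEM were added and incubated for 48 h. MTT (10 µl of 5 mg/ml) was then added for 4 h at 37 °C. Formazan was dissolved in DMSO and absorbance read at 490 nm. At least three parallel runs; IC50 by regression analysis.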

In the next experiment the test system is Vero. The experiment is described as follows: Cytotoxicity against African green monkey Vero cells after 48 hrs by MTT assay. It counts as cell-based. As to conditions: Chlorocebus sabaeus. The procedure, abridged: as §1
Experiment [3] has as its system A549. Put plainly: Anticancer activity against human A549 cells after 48 hrs by MTT assay. Type of experiment: functional, cell-based. As to conditions: A549, 48 h. In short, it runs like this: as §1
Experiment [4] in a line: Anticancer activity against human Hep3B cells after 48 hrs by MTT assay. It counts as functional, cell-based, Hep 3B2. In short, it runs like this: as §1
Experiment [5] concerns HeLa. Put plainly: Anticancer activity against human HeLa cells after 48 hrs by MTT assay. It counts as functional, cell-based. The procedure, abridged:
as §1

Regarding `O=c1c(-c2ccc(OCCCBr)cc2)coc2cc(OCCCBr)ccc12`, the result with A549 [1], with HeLa [2] and in the experiment on Hep 3B2 was inactive.

On to `CCCN(CCC)CC(O)COc1ccc(-c2coc3cc(OCC(O)CN(CCC)CCC)ccc3c2=O)cc1` (centres undefined), for which the IC50 in the experiment with HEK-293T came to 39.6 µM; with Vero, 35.5 µM; in the experiment on A549 [3], 4.26 µM; in experiment [4], 6.52 µM; in the experiment with HeLa [5] it was 5.17 µM.

As to `CCN(CC)CCCOc1ccc(-c2coc3cc(OCCCN(CC)CC)ccc3c2=O)cc1`, the IC50 came to 73.5 µM in the experiment on A549 [3], 76.1 µM in experiment [4] and 82.4 µM with HeLa [5].

In the case of `CCN(CC)CC(O)COc1ccc(-c2coc3cc(OCC(O)CN(CC)CC)ccc3c2=O)cc1` (centres undefined), the IC50 came to 52.9 µM in the experiment with HEK-293T; 60.1 µM with Vero; 25 µM in the experiment with A549 [3]; 30.4 µM in experiment [4]; 27.8 µM with HeLa [5].

As for `O=c1c(-c2ccc(OCCCl)cc2)coc2cc(OCCCl)ccc12`, the outcome with A549 [1], in the experiment with HeLa [2] and in the experiment with Hep 3B2 was inactive.

Take `CC(C)(C)SCCOc1ccc2c(c1)C(=O)c1cc(OCCSC(C)(C)C)ccc1-2`: the outcome in the experiment on A549 [1], in the experiment with HeLa [2] and in the experiment on Hep 3B2 was inactive.

For the molecule `CN(C)CC(O)COc1ccc2c(c1)C(=O)c1cc(OCC(O)CN(C)C)ccc1-2` (centres undefined), the IC50 with HEK-293T turned out to be 28.3 µM; in the experiment on Vero it was 20.9 µM; in the experiment with A549 [3] it was 12.6 µM; in experiment [4], 18.3 µM; in the experiment with HeLa [5], 11.7 µM.

As to `CCOc1ccc2c(c1)C(=O)c1cc(OCCN(CC)CC)ccc1-2`, the values for the IC50 (in the experiment with A549 [3]; in experiment [4]; in the experiment on HeLa [5]) were more than 100 µM, 84.8 µM and 107 µM, respectively.

As to `CCOc1ccc2c(c1)C(=O)c1cc(OCCN(C)C)ccc1-2`, the IC50 (in the experiment on A549 [3]; in experiment [4]; in the experiment on HeLa [5]) was more than 100 µM in each case.

As for `CCOc1ccc2c(c1)C(=O)c1cc(OCCCl)ccc1-2`, the outcome in the experiment on A549 [1], in the experiment on HeLa [2] and in the experiment with Hep 3B2 was inactive.

As for `CCN(CC)CCOc1ccc(-c2coc3cc(OCCN(CC)CC)ccc3c2=O)cc1`, the IC50 was found to be 107 µM with HEK-293T; 102 µM with Vero; 19.4 µM in the experiment with A549 [3]; 35.2 µM in experiment [4]; 26.4 µM with HeLa [5].

With `O=C1c2cc(OCCn3cncn3)ccc2-c2ccc(OCCn3cncn3)cc21`, the IC50 (in the experiment with A549 [3]; in experiment [4]; in the experiment on HeLa [5]) was more than 100 µM each time.

As for `CCCN(CCC)CC(O)COc1ccc2c(c1)C(=O)c1cc(OCC(O)CN(CCC)CCC)ccc1-2` (centres undefined), the IC50 turned out to be 54 µM with HEK-293T; 57.8 µM with Vero; 7.42 µM in the experiment with A549 [3]; 9.43 µM in experiment [4]; 6.78 µM with HeLa [5].

With `O=C1c2cc(OCCn3ccnn3)ccc2-c2ccc(OCCn3ccnn3)cc21`, the IC50 (with A549 [3]; in experiment [4]; with HeLa [5]) was more than 100 µM in each case.

Turning to `O=C1c2cc(OCC(O)CN3CCCCC3)ccc2-c2ccc(OCC(O)CN3CCCCC3)cc21` (centres undefined), the concentration for half-maximal inhibition (IC50) in the experiment on HEK-293T came out at 17.9 µM; in the experiment on Vero, 13 µM; with A549 [3], 1.4 µM; in experiment [4], 6.76 µM; in the experiment on HeLa [5], 1.82 µM.

With `CN(C)CCCOc1ccc(-c2coc3cc(OCCCN(C)C)ccc3c2=O)cc1`, the IC50 in the experiment with HEK-293T worked out at 41.9 µM; in the experiment on Vero, 34.9 µM; with A549 [3], 20.6 µM; in experiment [4] it was 24.4 µM; in the experiment with HeLa [5], 22.2 µM.

With `CCCCNCCOc1ccc2c(c1)C(=O)c1cc(OCCNCCCC)ccc1-2`, the IC50 with HEK-293T is 11 µM; in the experiment with Vero it was 8.89 µM; in the experiment on A549 [3] it was 2.65 µM; in experiment [4] it was 3.34 µM; in the experiment on HeLa [5] it was 2.21 µM.

For the molecule `CCCNCCOc1ccc2c(c1)C(=O)c1cc(OCCNCCC)ccc1-2`, the IC50 with HEK-293T was determined as 8.59 µM; in the experiment with Vero, 8.47 µM; in the experiment with A549 [3], 2.96 µM; in experiment [4], 5.17 µM; in the experiment on HeLa [5], 2.73 µM.

In the case of `CCN(CC)CCOc1ccc2c(c1)C(=O)c1cc(OCCN(CC)CC)ccc1-2` [TILORONE HYDROCHLORIDE], the IC50 in the experiment on HEK-293T came out at 76.4 µM; with Vero it was 89.5 µM; in the experiment with A549 [3], 32.6 µM; in experiment [4] it was 38.8 µM; in the experiment with HeLa [5] it was 40 µM.

Take `CC(C)NCCOc1ccc2c(c1)C(=O)c1cc(OCCNC(C)C)ccc1-2`: the IC50 in the experiment on HEK-293T is 13.8 µM; with Vero it was 14.8 µM; in the experiment with A549 [3], 2.43 µM; in experiment [4] it was 8.89 µM; with HeLa [5] it was 1.72 µM.

Consider `O=c1c(-c2ccc(OCC(O)CN3CCCCC3)cc2)coc2cc(OCC(O)CN3CCCCC3)ccc12` (centres undefined), for which the IC50 in the experiment on HEK-293T was found to be 20.2 µM; in the experiment on Vero, 18.5 µM; in the experiment with A549 [3], 4.34 µM; in experiment [4], 12 µM; in the experiment with HeLa [5], 5.32 µM.

`O=C1c2cc(OCCn3ccnc3)ccc2-c2ccc(OCCn3ccnc3)cc21`: the IC50 (in the experiment with A549 [3]; in experiment [4]; in the experiment on HeLa [5]) was more than 100 µM in each case.

As for `CCN(CC)CC(O)COc1ccc2c(c1)C(=O)c1cc(OCC(O)CN(CC)CC)ccc1-2` (centres undefined), the IC50 in the experiment on HEK-293T is 56.4 µM; with Vero, 48.6 µM; in the experiment on A549 [3] it was 16 µM; in experiment [4], 21.5 µM; in the experiment with HeLa [5] it was 20.2 µM.

In the case of `CCN(CC)CCOc1ccc2c(c1)C(=O)c1cc(OCCCl)ccc1-2`, the IC50 (in the experiment with A549 [3]; in experiment [4]; with HeLa [5]) was more than 100 µM in each case.

With `CC(C)(C)NCCOc1ccc2c(c1)C(=O)c1cc(OCCNC(C)(C)C)ccc1-2`, the IC50 was found to be 19.8 µM in the experiment on HEK-293T; 25.3 µM in the experiment with Vero; 7.86 µM in the experiment with A549 [3]; 20.1 µM in experiment [4]; 9.17 µM with HeLa [5].

Consider `CCOc1ccc2c(c1)C(=O)c1cc(OCCO)ccc1-2`, for which the outcome in the experiment with A549 [1], in the experiment with HeLa [2] and with Hep 3B2 was inactive.

`CC(C)SCCOc1ccc2c(c1)C(=O)c1cc(OCCSC(C)C)ccc1-2`: the outcome in the experiment with A549 [1], in the experiment with HeLa [2] and in the experiment with Hep 3B2 was inactive.
